Data taken from the M2OR odorant receptor database.
Positions count from the first letter of the chain named.

Key:
Conditions in all cases: stereoisomer not certain
UniProt L7MU75 = biological target: T1, UniProt L7MU75
T1 sequence (whole entry): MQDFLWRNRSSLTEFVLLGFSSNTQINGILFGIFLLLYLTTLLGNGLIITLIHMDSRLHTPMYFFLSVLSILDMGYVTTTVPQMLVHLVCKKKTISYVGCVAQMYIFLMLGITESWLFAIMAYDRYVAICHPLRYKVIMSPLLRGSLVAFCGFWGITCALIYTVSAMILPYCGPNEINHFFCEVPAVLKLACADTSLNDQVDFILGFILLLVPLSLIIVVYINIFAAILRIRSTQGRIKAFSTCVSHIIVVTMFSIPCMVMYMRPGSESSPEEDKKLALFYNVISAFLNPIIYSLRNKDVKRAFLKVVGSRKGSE
How it was run: (§1)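 Each receptor–molecule pair is labelled responsive or non-responsive (inactive) according to whether the original authors judged the measured signal statistically different from baseline. The data were taken from the main text and supplementary material of published papers and checked for typos and inconsistencies. Assay methods differed by source, with transient luciferase assays in mammalian cell lines being common.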

UniProt L7N210 = biological target: T2, UniProt L7N210
T2 sequence (whole entry): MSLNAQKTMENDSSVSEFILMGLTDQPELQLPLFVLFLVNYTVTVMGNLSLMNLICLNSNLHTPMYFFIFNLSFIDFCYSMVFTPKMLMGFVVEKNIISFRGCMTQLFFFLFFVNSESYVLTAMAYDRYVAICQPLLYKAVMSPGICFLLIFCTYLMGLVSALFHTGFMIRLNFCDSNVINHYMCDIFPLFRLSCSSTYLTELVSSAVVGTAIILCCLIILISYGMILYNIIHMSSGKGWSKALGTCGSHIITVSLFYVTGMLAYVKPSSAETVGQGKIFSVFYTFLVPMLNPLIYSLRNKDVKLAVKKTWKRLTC
How it was run: as §1

UniProt Q3KPB0 = biological target: T3, UniProt Q3KPB0
T3 sequence (whole entry): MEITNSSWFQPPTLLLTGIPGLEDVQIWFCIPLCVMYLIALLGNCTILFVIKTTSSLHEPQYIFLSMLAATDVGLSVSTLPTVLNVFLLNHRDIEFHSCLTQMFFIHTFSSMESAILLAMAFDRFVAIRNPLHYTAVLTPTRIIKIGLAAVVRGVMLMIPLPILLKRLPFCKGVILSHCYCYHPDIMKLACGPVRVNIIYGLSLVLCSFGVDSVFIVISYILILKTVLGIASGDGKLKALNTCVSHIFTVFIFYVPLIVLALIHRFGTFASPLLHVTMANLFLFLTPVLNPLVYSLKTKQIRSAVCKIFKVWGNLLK
How it was run: as §1

UniProt Q3U0P3 = biological target: T4, UniProt Q3U0P3
T4 sequence (whole entry): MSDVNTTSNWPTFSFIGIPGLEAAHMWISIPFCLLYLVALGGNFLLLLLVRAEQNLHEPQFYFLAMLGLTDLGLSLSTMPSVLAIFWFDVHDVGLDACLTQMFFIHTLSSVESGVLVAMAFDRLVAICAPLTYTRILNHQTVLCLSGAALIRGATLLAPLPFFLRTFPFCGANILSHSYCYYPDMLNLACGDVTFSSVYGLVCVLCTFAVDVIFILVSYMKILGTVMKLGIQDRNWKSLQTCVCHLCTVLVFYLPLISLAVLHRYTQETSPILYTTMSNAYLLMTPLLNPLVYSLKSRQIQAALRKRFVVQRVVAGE
How it was run: as §1

UniProt Q7TQU8 = biological target: T5, UniProt Q7TQU8
T5 sequence (whole entry): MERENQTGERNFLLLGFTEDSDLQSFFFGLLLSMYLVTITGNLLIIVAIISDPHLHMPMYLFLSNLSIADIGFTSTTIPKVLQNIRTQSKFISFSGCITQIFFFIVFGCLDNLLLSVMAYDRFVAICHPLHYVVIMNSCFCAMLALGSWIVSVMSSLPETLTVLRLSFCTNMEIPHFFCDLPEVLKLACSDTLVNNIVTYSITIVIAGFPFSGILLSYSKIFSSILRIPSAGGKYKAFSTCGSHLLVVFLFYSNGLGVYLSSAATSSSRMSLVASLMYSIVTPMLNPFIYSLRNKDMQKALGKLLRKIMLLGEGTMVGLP
How it was run: as §1

UniProt Q7TR79 = biological target: T6, UniProt Q7TR79
T6 sequence (whole entry): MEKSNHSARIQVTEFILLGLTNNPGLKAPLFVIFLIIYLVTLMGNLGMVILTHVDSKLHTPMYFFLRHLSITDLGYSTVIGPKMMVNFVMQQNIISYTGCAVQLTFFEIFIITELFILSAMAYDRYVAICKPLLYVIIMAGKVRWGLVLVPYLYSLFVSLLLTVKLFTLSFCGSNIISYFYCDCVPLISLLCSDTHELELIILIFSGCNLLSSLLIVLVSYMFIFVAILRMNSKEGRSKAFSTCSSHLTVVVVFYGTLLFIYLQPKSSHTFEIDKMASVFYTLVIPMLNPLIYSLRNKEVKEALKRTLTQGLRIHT
How it was run: as §1

UniProt L7N1Y8 = biological target: UniProt L7N1Y8
How it was run: as §1

UniProt Q7TR75 = biological target: UniProt Q7TR75
How it was run: as §1

UniProt Q7TRA1 = biological target: T7, UniProt Q7TRA1
T7 sequence (whole entry): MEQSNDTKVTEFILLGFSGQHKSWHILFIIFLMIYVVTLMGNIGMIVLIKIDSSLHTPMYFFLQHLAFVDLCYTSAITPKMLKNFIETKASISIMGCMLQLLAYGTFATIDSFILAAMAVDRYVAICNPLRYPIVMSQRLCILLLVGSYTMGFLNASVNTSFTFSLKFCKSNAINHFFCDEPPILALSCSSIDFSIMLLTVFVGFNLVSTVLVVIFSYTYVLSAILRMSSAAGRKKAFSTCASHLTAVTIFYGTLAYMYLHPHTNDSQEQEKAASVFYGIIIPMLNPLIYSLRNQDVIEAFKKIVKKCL
How it was run: as §1

UniProt Q7TRA2 = biological target: T8, UniProt Q7TRA2
T8 sequence (whole entry): T7 sequence (whole entry) with S18A, I86T, I94F, M95I, S112C, V208L, T219I, V221I, V305A
How it was run: as §1

UniProt Q7TRB8 = biological target: UniProt Q7TRB8
How it was run: as §1

UniProt Q7TQR7 = biological target: UniProt Q7TQR7
How it was run: as §1

UniProt Q7TQR9 = biological target: UniProt Q7TQR9
How it was run: as §1
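Further: active if original authors judged signal statistically different from baseline.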

UniProt Q7TRB8, sequence (Q7TRB8 as listed by the source): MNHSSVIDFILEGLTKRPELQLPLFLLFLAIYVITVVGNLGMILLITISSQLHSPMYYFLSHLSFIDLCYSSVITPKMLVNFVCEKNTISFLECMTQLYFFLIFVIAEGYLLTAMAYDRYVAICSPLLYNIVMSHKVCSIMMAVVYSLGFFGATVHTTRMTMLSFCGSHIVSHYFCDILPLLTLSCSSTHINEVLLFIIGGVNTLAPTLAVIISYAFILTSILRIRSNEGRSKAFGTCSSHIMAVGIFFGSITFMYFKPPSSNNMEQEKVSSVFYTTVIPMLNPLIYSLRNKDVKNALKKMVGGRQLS
UniProt Q7TQR9, sequence (Q7TQR9 as listed by the source): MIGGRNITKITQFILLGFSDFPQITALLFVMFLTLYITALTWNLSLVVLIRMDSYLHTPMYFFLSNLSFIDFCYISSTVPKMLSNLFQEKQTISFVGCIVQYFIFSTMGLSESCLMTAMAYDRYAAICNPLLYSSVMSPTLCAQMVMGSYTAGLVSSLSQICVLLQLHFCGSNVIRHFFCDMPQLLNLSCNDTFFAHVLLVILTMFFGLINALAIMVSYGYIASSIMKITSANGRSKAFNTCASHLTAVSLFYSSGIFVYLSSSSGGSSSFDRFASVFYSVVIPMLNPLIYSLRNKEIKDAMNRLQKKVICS
UniProt L7N1Y8, sequence (L7N1Y8 as listed by the source): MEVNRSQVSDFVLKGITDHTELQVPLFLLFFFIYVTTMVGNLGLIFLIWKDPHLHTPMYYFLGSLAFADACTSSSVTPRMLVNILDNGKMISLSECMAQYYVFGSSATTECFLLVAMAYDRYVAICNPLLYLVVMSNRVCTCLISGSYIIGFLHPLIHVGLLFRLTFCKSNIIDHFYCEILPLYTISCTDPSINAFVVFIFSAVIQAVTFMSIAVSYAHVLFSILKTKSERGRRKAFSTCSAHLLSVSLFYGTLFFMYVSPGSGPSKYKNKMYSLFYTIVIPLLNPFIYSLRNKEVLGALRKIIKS
UniProt Q7TQR7, sequence (Q7TQR7 as listed by the source): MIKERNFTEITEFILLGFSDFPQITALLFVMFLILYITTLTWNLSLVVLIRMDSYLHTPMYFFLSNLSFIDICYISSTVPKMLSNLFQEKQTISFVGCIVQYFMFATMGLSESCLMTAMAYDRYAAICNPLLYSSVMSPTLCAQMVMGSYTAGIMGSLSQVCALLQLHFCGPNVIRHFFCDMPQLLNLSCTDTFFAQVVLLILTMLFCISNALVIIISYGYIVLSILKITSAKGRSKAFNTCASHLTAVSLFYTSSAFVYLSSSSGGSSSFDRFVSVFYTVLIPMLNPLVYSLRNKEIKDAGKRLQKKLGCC
UniProt Q7TR75, sequence (Q7TR75 as listed by the source): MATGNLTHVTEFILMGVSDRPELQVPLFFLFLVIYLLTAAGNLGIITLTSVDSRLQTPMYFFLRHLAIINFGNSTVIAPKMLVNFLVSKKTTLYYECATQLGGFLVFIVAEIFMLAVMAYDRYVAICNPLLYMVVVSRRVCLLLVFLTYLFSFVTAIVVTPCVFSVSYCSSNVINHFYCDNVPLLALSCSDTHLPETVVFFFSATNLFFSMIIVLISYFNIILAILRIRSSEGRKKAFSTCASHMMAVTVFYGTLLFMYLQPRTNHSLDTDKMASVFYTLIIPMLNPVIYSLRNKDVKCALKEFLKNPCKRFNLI

Structure (SMILES): O=C(O)C1CCC1
- odorant receptor agonist call (UniProt L7MU75): inactive
- odorant receptor agonist call (UniProt L7N210): inactive
- odorant receptor agonist call (UniProt Q3KPB0): inactive
- odorant receptor agonist call (UniProt Q3U0P3): inactive
- odorant receptor agonist call (UniProt Q7TQU8): inactive
- odorant receptor agonist call (UniProt Q7TR79): inactive

Structure (SMILES): C=CC(=C)CCC=C(C)C
- odorant receptor agonist call (UniProt L7MU75): inactive
- odorant receptor agonist call (UniProt L7N210): inactive
- odorant receptor agonist call (UniProt Q3KPB0): inactive
- odorant receptor agonist call (UniProt Q3U0P3): inactive
- odorant receptor agonist call (UniProt Q7TQU8): inactive
- odorant receptor agonist call (UniProt Q7TR79): inactive

Structure (SMILES): CC=CC(=O)C1=C(C)CCCC1(C)C
- odorant receptor agonist call (UniProt L7MU75): inactive
- odorant receptor agonist call (UniProt L7N210): inactive
- odorant receptor agonist call (UniProt Q3KPB0): inactive
- odorant receptor agonist call (UniProt Q3U0P3): inactive
- odorant receptor agonist call (UniProt Q7TQU8): inactive
- odorant receptor agonist call (UniProt Q7TR79): inactive

Structure (SMILES): CCCCCCCCCCOC(C)=O
- odorant receptor agonist call (UniProt L7MU75): inactive
- odorant receptor agonist call (UniProt L7N210): inactive
- odorant receptor agonist call (UniProt Q3KPB0): inactive
- odorant receptor agonist call (UniProt Q3U0P3): inactive
- odorant receptor agonist call (UniProt Q7TQU8): inactive
- odorant receptor agonist call (UniProt Q7TR79): inactive

Structure (SMILES): Cc1ccc2c(c1)OCC(=O)CO2
- odorant receptor agonist call (UniProt L7MU75): inactive
- odorant receptor agonist call (UniProt L7N210): inactive
- odorant receptor agonist call (UniProt Q3KPB0): inactive
- odorant receptor agonist call (UniProt Q3U0P3): inactive
- odorant receptor agonist call (UniProt Q7TQU8): inactive
- odorant receptor agonist call (UniProt Q7TR79): inactive

Structure (SMILES): CCSSCC
- odorant receptor agonist call (UniProt L7MU75): inactive
- odorant receptor agonist call (UniProt L7N210): inactive
- odorant receptor agonist call (UniProt Q3KPB0): inactive
- odorant receptor agonist call (UniProt Q3U0P3): inactive
- odorant receptor agonist call (UniProt Q7TQU8): inactive
- odorant receptor agonist call (UniProt Q7TR79): inactive

Structure (SMILES): CC1CCC(C(C)C)C(=O)C1 (stereo not drawn)
- odorant receptor agonist call (UniProt L7MU75): inactive
- odorant receptor agonist call (UniProt L7N210): inactive
- odorant receptor agonist call (UniProt Q3KPB0): inactive
- odorant receptor agonist call (UniProt Q3U0P3): inactive
- odorant receptor agonist call (UniProt Q7TQU8): inactive
- odorant receptor agonist call (UniProt Q7TR79): inactive

Structure (SMILES): CC(C)=CCCC(C)=CCOC(=O)C(C)C
- odorant receptor agonist call (UniProt L7MU75): inactive
- odorant receptor agonist call (UniProt L7N210): inactive
- odorant receptor agonist call (UniProt Q3KPB0): inactive
- odorant receptor agonist call (UniProt Q3U0P3): inactive
- odorant receptor agonist call (UniProt Q7TQU8): inactive
- odorant receptor agonist call (UniProt Q7TR79): inactive

Structure (SMILES): OCCCCCCCCCO
- odorant receptor agonist call (UniProt L7MU75): inactive
- odorant receptor agonist call (UniProt L7N210): inactive
- odorant receptor agonist call (UniProt Q3KPB0): inactive
- odorant receptor agonist call (UniProt Q3U0P3): inactive
- odorant receptor agonist call (UniProt Q7TQU8): inactive
- odorant receptor agonist call (UniProt Q7TR79): inactive

Structure (SMILES): CC=Cc1ccc(OC)cc1
- odorant receptor agonist call (UniProt L7MU75): inactive
- odorant receptor agonist call (UniProt L7N210): inactive
- odorant receptor agonist call (UniProt Q3KPB0): inactive
- odorant receptor agonist call (UniProt Q3U0P3): inactive
- odorant receptor agonist call (UniProt Q7TQU8): inactive
- odorant receptor agonist call (UniProt Q7TR79): inactive

Structure (SMILES): C=C(C)C1CC=C(C)CC1 (stereo not drawn)
- odorant receptor agonist call (UniProt L7MU75): inactive
- odorant receptor agonist call (UniProt L7N210): inactive
- odorant receptor agonist call (UniProt Q3KPB0): inactive
- odorant receptor agonist call (UniProt Q3U0P3): inactive
- odorant receptor agonist call (UniProt Q7TQU8): inactive
- odorant receptor agonist call (UniProt Q7TR79): inactive

Structure (SMILES): CNc1ccccc1C(=O)OC
- odorant receptor agonist call (UniProt L7MU75): inactive
- odorant receptor agonist call (UniProt L7N210): active
- odorant receptor agonist call (UniProt Q3KPB0): inactive
- odorant receptor agonist call (UniProt Q3U0P3): inactive
- odorant receptor agonist call (UniProt Q7TQU8): inactive
- odorant receptor agonist call (UniProt Q7TR79): inactive

Structure (SMILES): CCCCCCC=CC=O
- odorant receptor agonist call (UniProt L7MU75): inactive
- odorant receptor agonist call (UniProt L7N210): inactive
- odorant receptor agonist call (UniProt Q3KPB0): inactive
- odorant receptor agonist call (UniProt Q3U0P3): inactive
- odorant receptor agonist call (UniProt Q7TQU8): inactive
- odorant receptor agonist call (UniProt Q7TR79): inactive

Structure (SMILES): CC(C)=C1CCC(C)CC1=O (stereo not drawn)
- odorant receptor agonist call (UniProt L7MU75): inactive
- odorant receptor agonist call (UniProt L7N210): inactive
- odorant receptor agonist call (UniProt Q3KPB0): inactive
- odorant receptor agonist call (UniProt Q3U0P3): inactive
- odorant receptor agonist call (UniProt Q7TQU8): inactive
- odorant receptor agonist call (UniProt Q7TR79): inactive

Structure (SMILES): CCOC(=O)C(C)CC (stereo not drawn)
- odorant receptor agonist call (UniProt L7MU75): inactive
- odorant receptor agonist call (UniProt L7N210): inactive
- odorant receptor agonist call (UniProt Q3KPB0): inactive
- odorant receptor agonist call (UniProt Q3U0P3): inactive
- odorant receptor agonist call (UniProt Q7TQU8): inactive
- odorant receptor agonist call (UniProt Q7TR79): inactive

Structure (SMILES): c1ccc2ncccc2c1
- odorant receptor agonist call (UniProt L7MU75): active
- odorant receptor agonist call (UniProt L7N210): active
- odorant receptor agonist call (UniProt Q3KPB0): inactive
- odorant receptor agonist call (UniProt Q3U0P3): inactive
- odorant receptor agonist call (UniProt Q7TQU8): inactive
- odorant receptor agonist call (UniProt Q7TR79): inactive

Structure (SMILES): O=C1CCOc2ccccc21
- odorant receptor agonist call (UniProt L7N1Y8): active
- odorant receptor agonist call (UniProt Q7TR75): active
- odorant receptor agonist call (UniProt Q7TRA1): inactive
- odorant receptor agonist call (UniProt Q7TRA2): inactive
- odorant receptor agonist call (UniProt Q7TRB8): inactive

Structure (SMILES): CC1CCCCCCCCCCCCC(=O)C1 (stereo not drawn)
- odorant receptor agonist call (UniProt Q7TQR7): inactive
- odorant receptor agonist call (UniProt Q7TQR9): inactive
